Measurements: ChEMBL document CHEMBL4765320, “Identification and optimization of piperine analogues as neuroprotective agents for the treatment of Parkinson's disease via the activation of Nrf2/keap1 pathway” (Eur J Med Chem, 2020)
The source made the active and inactive calls. The rule behind the calls is not given here.

Columns and labels:
[1] = tested on: PC-12; test: Inhibition of H202-induced apoptosis in rat PC-12 cells assessed as necrotic cells at 25 uM after 24 hrs by Annexin-V-FITC/PI-staining based flow cytometric analysis (reference value: 0.33%); type: functional; design: scale not given: the % may be the effect or the level left
Summary of the method: (§1)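 PC12 cells seeded 2 × 10⁵/well for 24 h, pretreated 24 h with 12.5, 25, 50 or 100 µM compound, then given fresh medium containing 650 µM H2O2. Harvested cells washed in binding buffer, stained 5 min with Annexin V-FITC/PI, analysed by flow cytometry.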

[2] = target: T1, Nuclear factor erythroid 2-related factor 2 (Rattus norvegicus) (UniProt O54968); test: Induction of Nrf2 nuclear translocation in rat PC-12 cells assessed as Nrf2 accumulation in nucleus at 25 uM by Western blot analysis; type: cell-based; conditions: filed as activator, time 4-8 hrs, TDE = time-dependent effect
T1 sequence (whole entry): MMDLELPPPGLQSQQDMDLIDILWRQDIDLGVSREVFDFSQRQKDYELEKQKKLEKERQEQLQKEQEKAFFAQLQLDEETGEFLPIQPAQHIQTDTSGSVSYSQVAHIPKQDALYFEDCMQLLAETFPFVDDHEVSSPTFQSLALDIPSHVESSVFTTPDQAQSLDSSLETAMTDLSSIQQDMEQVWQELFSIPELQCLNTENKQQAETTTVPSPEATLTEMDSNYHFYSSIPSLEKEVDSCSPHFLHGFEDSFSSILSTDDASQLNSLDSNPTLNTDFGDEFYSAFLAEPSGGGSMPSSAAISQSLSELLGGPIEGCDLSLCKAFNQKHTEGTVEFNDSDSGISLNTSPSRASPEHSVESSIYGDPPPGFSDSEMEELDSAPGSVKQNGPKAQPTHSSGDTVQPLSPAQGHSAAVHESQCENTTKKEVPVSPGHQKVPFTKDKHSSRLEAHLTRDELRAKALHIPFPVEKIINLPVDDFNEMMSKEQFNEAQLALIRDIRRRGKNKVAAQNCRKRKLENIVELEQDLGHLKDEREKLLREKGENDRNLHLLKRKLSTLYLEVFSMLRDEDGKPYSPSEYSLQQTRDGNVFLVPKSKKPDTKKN
Summary of the method: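 PC12 cells incubated with 25 µM compound for 4, 6 and 8 h; nuclear and cytoplasmic fractions prepared with an extraction kit; nuclear, cytosolic and total Nrf2 assessed by SDS-PAGE/PVDF Western blot. Three independent experiments.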

[3] = tested on: PC-12; test: Inhibition of H202-induced apoptosis in rat PC-12 cells assessed as early apoptotic cells at 50 uM after 24 hrs by Annexin-V-FITC/PI-staining based flow cytometric analysis (reference value: 15.16%); type: functional; design: scale not given: the % may be the effect or the level left; summary of the method: as §1
[4] = tested on: PC-12; test: Inhibition of H202-induced apoptosis in rat PC-12 cells assessed as viable cells at 12.5 uM after 24 hrs by Annexin-V-FITC/PI-staining based flow cytometric analysis (reference value: 52.01%); type: functional; conditions: read-out: Activity; summary of the method: as §1
[5] = tested on: PC-12; test: Inhibition of H2O2-induced reactive oxygen species production in rat PC-12 cells assessed as decrease in ROS accumulation at 12.5 to 50 uM measured after pretreated for 24 hrs followed by H2O2 challenge and measured after 24 hrs by DCFH-DA probe based flow cytometry; type: functional, cell-based; conditions: dose 12.5-50 µM, time 48.0 hrs
Summary of the method: (§2)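 PC12 cells seeded 1 × 10⁴/well, pretreated 24 h with 12.5–100 µM compound, then 300 µM H2O2 for 24 h. Rinsed, loaded with DCFH-DA (1:1000 in serum-free medium) 15 min at room temperature in the dark, washed; fluorescence read by microscopy, plate reader ([…]) and flow cytometry; three independent experiments.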

[6] = tested on: PC-12; test: Inhibition of H202-induced apoptosis in rat PC-12 cells assessed as late apoptotic cells at 12.5 uM after 24 hrs by Annexin-V-FITC/PI-staining based flow cytometric analysis (reference value: 32.5%); type: functional; design: scale not given: the % may be the effect or the level left; summary of the method: as §1
[7] = tested on: PC-12; test: Upregulation of HO-1 expression in rat PC-12 cell incubated for 24 hrs by Western blot analysis; type: functional
Summary of the method: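 PC12 cells treated with compound for 24 h; lysates resolved by SDS-PAGE, transferred to PVDF and probed for HO-1 and NQO1; band intensities quantified densitometrically. Mean ± SD of three independent experiments.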

[8] = target: T1, Nuclear factor erythroid 2-related factor 2 (Rattus norvegicus); test: Induction of Nrf2 nuclear translocation in rat PC-12 cells assessed as Nrf2 accumulation in nucleus at 25 uM measured after 4 to 8 hrs by immunofluorescence analysis; type: cell-based; conditions: filed as activator, time 4-8 hrs
Summary of the method: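 PC12 cells exposed to 25 µM compound for 0, 4, 6 and 8 h; fixed in cold methanol (−20 °C, 20 min), anti-Nrf2 overnight, Dylight 594 secondary (1:500, 1 h), DAPI nuclear counterstain; imaged by fluorescence microscopy.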

[9] = tested on: PC-12; test: Neuroprotective activity against H202-induced cell damage in rat PC-12 cells assessed as decrease in LDH content incubated at 12.5 to 25 uM for 24 hrs by Lactate dehydrogenase assay; type: functional, cell-based; conditions: dose 12.5-25 µM
Summary of the method: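 PC12 cells seeded 1 × 10⁴/well for 24 h, pretreated with compound at several concentrations (12.5–100 µM range), then challenged with H2O2; LDH released into medium quantified as membrane-damage marker. Mean ± SD, three independent experiments.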

[10] = tested on: PC-12; test: Inhibition of H202-induced apoptosis in rat PC-12 cells assessed as early apoptotic cells at 100 uM after 24 hrs by Annexin-V-FITC/PI-staining based flow cytometric analysis (reference value: 15.16%); type: functional; design: scale not given: the % may be the effect or the level left; summary of the method: as §1
[11] = tested on: Mus musculus; test: Neuroprotective activity against lesioned C57BL/6 mouse model of Parkinson's disease assessed as increase in number of TH positive cells at 100 mg/kg , po administered for 2 week […] by Immuno histochemistry assays; conditions: time 2 weeks
[12] = tested on: PC-12; test: Inhibition of H202-induced apoptosis in rat PC-12 cells assessed as late apoptotic cells at 100 uM after 24 hrs by Annexin-V-FITC/PI-staining based flow cytometric analysis (reference value: 32.5%); type: functional; design: scale not given: the % may be the effect or the level left; summary of the method: as §1
[13] = tested on: PC-12; test: Inhibition of H2O2-induced reactive oxygen species production in rat PC-12 cells assessed as ROS accumulation at 100 uM measured after pretreated for 24 hrs followed by H2O2 challenge and measured after 24 hrs by DCFH-DA probe based flow cytometry; type: functional, cell-based; summary of the method: as §2
[14] = tested on: PC-12; test: Inhibition of H202-induced apoptosis in rat PC-12 cells assessed as viable cells at 25 uM after 24 hrs by Annexin-V-FITC/PI-staining based flow cytometric analysis (reference value: 52.01%); type: functional; conditions: read-out: Activity; summary of the method: as §1
[15] = tested on: PC-12; test: Inhibition of H202-induced apoptosis in rat PC-12 cells assessed as necrotic cells at 50 uM after 24 hrs by Annexin-V-FITC/PI-staining based flow cytometric analysis (reference value: 0.33%); type: functional; design: scale not given: the % may be the effect or the level left; summary of the method: as §1
[16] = tested on: Mus musculus; test: Neuroprotective activity in lesioned C57BL/6 mouse model of Parkinson's disease assessed as assessed as reduction in climbing down time at 100 mg/kg, po administered for 2 week after MPTP stimulation by pole test; type: functional; conditions: C57BL/6, po, 336 h, read-out: INH, time 2 weeks
Summary of the method: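 Male 10-week-old C57BL/6 mice (20–23 g), n = 6/group. Prophylactic: oral compound (50 or 100 mg/kg in saline) 2 weeks, then MPTP-HCl 25 mg/kg i.p. in week 3. Therapeutic: MPTP-HCl 25 mg/kg i.p. 1 week, then oral 100 mg/kg 2 weeks. Saline vehicle. Pole/rotarod training last 3 days; TH immunohistochemistry on SNpc and striatum.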

## COc1ccccc1/C=C/C=C/C(=O)N1CCCCC1
[1]
  Activity: 0.24%
[2]
  Activity: Tde
[3]
  Activity: 12.01%
[4]
  viability at 12.5 µM: 61.4%
[5]
  inhibition: Active
[6]
  Activity: 26.08%
[7]
  Activity: Active
[8]
  Activity: Active
[9]
  Activity: Active
[10]
  Activity: 12.11%
[11]
  Activity: 74%
[12]
  Activity: 29.28%
[13]
  Activity: inactive
[14]
  viability at 25 µM: 69%
[15]
  Activity: 0.26%
[16]
  inhibition in vivo at 100 mg/kg: 20.6%
